Only some compounds are listed: those with a hit (about 4.1% of all), similar ones and a draw of the others.
hERG rescue – hERG (human) protection from proarrhythmic block; Q12809; CHO-hERG, FluxOR thallium flux, dofetilide IC70 present; activation (rescue from dofetilide block), less the hit threshold, % at 10 µM; 310,000 tested, 0.51% active; AID 1511;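 active = activation above the mean of controls blocked by dofetilide plus 5 SD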;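 also: thallium influx through hERG after potassium depolarization seen as dye fluorescence rise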
KCNQ1 block – inhibitors of human KCNQ1 potassium channel; P51787; CHO-K1 KCNQ1, FluxOR thallium flux fluorescence; active compounds read high; B-score at 10 µM; 310,000 tested, 1.3% active; AID 2642;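 active = compounds whose thallium flux B-score, printed positive for inhibition, exceeds three library SD while starting fluorescence stays within three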;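 also: channel opened by potassium depolarization with thallium stimulus after 20 min compound exposure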
Target sequence (P51787 whole entry, looked up): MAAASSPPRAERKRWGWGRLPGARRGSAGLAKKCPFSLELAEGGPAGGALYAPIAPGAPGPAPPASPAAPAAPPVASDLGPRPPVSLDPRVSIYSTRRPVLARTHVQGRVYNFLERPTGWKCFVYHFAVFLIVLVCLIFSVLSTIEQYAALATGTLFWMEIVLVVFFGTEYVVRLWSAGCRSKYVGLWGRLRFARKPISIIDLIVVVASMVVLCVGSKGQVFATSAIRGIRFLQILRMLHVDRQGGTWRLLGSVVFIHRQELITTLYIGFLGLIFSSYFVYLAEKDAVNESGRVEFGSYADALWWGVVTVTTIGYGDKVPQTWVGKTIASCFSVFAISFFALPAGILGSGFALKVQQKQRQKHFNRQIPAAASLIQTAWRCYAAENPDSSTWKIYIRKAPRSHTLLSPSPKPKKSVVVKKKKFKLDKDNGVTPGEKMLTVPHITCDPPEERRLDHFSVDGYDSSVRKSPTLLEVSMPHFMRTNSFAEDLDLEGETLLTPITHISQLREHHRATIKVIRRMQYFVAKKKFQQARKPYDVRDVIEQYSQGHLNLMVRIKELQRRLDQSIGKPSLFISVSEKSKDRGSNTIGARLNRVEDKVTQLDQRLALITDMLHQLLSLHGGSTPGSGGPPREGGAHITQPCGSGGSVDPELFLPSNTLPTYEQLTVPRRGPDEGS
KCNK9 block – human KCNK9 channel inhibition. Q9NPC2. HEK293 KCNK9, FluxOR thallium flux fluorescence; active compounds read low. B-score at 10 µM. 310,000 tested, 1.2% active;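 active = ratio B-score over 3 SD below the library mean, with starting fluorescence within 5 SD of its mean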;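 also: negative B-score means less thallium flux so channel inhibition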
Cl transport mod – modulators of human KCC2 chloride dependent transport. Q9H2X9. KCC2 cells, thallium flux FluoZin-2 fluorescence. B-score of Tl+ flux slope (higher = more flux/activation; lower = inhibition) at 10 µM. 190,000 tested, 2.2% active. AID 1456;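 active = thallium flux slope and its plate-corrected score both differing from the plate sample mean at a set confidence after two filtering rounds, in either direction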;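 also: slope of fluorescence scaled to starting intensity during 10 to 20 s after thallium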
KCNQ1 pot – human KCNQ1 channel potentiation or activation; P51787; CHO-K1 KCNQ1, thallium flux FluxOR fluorescence; active compounds read high; B-score at 10 µM; 310,000 tested, 0.35% active;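 active = fluorescence ratio B-score, a plate-corrected score, at least three library SD, with initial intensity B-score within 5 SD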
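System: CHO-K1 cells stably expressing KCNQ1 / Medium: assay buffer for compound exposure, DMSO matched across wells / Reagent: thallium- and potassium-containing depolarizing buffer / Compound: one concentration, matched DMSO / Incubation: 20 min compound pretreatment at room temperature / Measured by: kinetic FluxOR fluorescence, 10 s baseline plus 110 s post-stimulus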
KCNK3 block – human KCNK3 channel inhibition, primary screen | B-score at 10 µM | CHO-KCNK3 thallium flux, FluxOR fluorescence; active compounds read low | O14649 | 340,000 tested, 0.84% active | AID 602410;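 active = B-score under library mean minus 4 SD, starting fluorescence ratio at most library mean plus 5 SD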;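 also: more negative B-score means stronger inhibition of thallium flux through KCNK3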
KCNQ1 inh valid – human KCNQ1 channel inhibition, validation assay; shares compounds with KCNQ1 block; KCNQ1 cell line, FluxOR thallium flux fluorescence; inhibition, % at 10 µM; 1,600 tested, 93% active; AID 588353;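 active = primary screen active, with duplicate mean exceeding buffer control mean plus 3 SD of buffer wells, cut at about 28% in these data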
CHO Tl flux – activity in parental CHO cells lacking KCNQ1; shares compounds with KCNQ1 block; parental CHO-K1, FluxOR thallium flux fluorescence ratio; active compounds read low; zero means no signal rise above baseline; fluorescence ratio (Tl flux) at 10 µM; 1,600 tested, 21% active; AID 588366;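 active = mean of duplicate thallium-flux fluorescence ratios in parental host cells more than 5 SD below the buffer control mean, cut at about 0.38 in these data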;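 also: ratio is peak minus minimum fluorescence divided by baseline fluorescence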
KCNQ1 APC inh – blocks human KCNQ1 current in automated patch clamp; KCNQ1-CHO cells; AID 624120; shares compounds with KCNQ1 block; 490 tested, 20% active; calls only at 10 µM;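 active = KCNQ1 current drop exceeding 3 SD of negative control wells, seen in both duplicate runs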;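 also: steady state current during a 2 s step from -80 to +40 mV; negative values mean current inhibition and positive values mean potentiation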
KCNQ2 inh – rat KCNQ2 inhibition in KCNQ1 inhibitor specificity screen | shares compounds with KCNQ1 block | KCNQ2 cells, FluxOR thallium flux fluorescence | inhibition, % at 10 µM | 1,600 tested, 71% active;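 active = mean percent inhibition of the KCNQ2 thallium signal more than 5 SD above the buffer-only control wells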;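 also: KCNQ2 expressed in CHO cells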
KCNQ1-KCNE1 inh – KCNQ1 inhibitor that also blocks human KCNQ1/KCNE1 channel; inhibition, % at 10 µM; AID 652147; KCNQ1/KCNE1 cells, FluxOR thallium flux fluorescence; shares compounds with KCNQ1 block; 1,600 tested, 77% active;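 active = mean percent inhibition of duplicate wells above the buffer-only control mean plus 3 SD of those controls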
KCNK9 block conf – confirmation of human KCNK9 potassium channel inhibitors; AID 492992; inhibition, % at 10 µM; HEK293 KCNK9 cells, FluxOR thallium flux fluorescence; 4,900 tested, 43% active; shares compounds with KCNK9 block;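 active = thallium signal inhibited by more than 5 SD of the compound-free buffer control wells, on both duplicate plates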
Kir21 sel – tests whether KCNK9 modulators also affect mouse Kir2.1; inhibition, % at 10 µM; shares compounds with KCNK9 block; AID 492993; Kir2.1 cells, FluxOR thallium flux fluorescence; 4,900 tested, 4% active;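 active = thallium signal drop more than 5 SD beyond the mean of the no-compound control wells, seen in both duplicate plates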;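 also: signal is fluorescence rise after thallium addition divided by baseline fluorescence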
KCNK9 uninduced – second check of KCNK9 modulator effects in non-induced HEK293 cells. shares compounds with KCNK9 block. FluxOR thallium flux. inhibition, % at 10 µM. 4,900 tested, 40% active;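 active = thallium signal drop beyond 5 SD of the untreated control mean, on both duplicate plates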
KCNK3 confirm – human KCNK3 channel inhibition, confirmation assay. shares compounds with KCNK3 block. CHO-KCNK3 thallium flux, FluxOR fluorescence; 0% buffer, 100% carvedilol maximal block. ratio percent of control, % at 10 µM. 2,400 tested, 99% active;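 active = ratio percent of control, averaged over triplicates, above buffer control mean plus 5 SD, cut at about 64% in these data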;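 also: ratio is the fluorescence rise from min to max over baseline after thallium stimulus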
KCNK3 uninduced – activity in cells without induced KCNK3 expression; shares compounds with KCNK3 block; non-induced KCNK3 parental cells, FluxOR thallium flux; active compounds read low; thallium flux ratio (lower = more inhibition) at 10 µM; 2,400 tested, 40% active;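 active = thallium flux ratio, averaged over three wells, more than 5 SD below the buffer control mean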;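 also: host cells are CHO cells without KCNK3 induction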
Of the large screens only hits and unclear results are named; the others gave an inactive call (follow-up assays come after a bar, where shown).

Cc1cc(Cl)c2oc(C(=O)N3CCN(C(=O)c4ccco4)CC3)c(C)c2c1	none (no result: Cl transport mod)
COc1ccc(N2CCN(c3ncnc4scc(-c5ccc(F)cc5)c34)CC2)cc1	KCNQ1 block 8, KCNK3 block -11 (no result: Cl transport mod) | KCNQ1 inh valid 95 | CHO Tl flux 0.36 | KCNQ2 inh 74% | KCNQ1-KCNE1 inh 104% | KCNK3 confirm 110 | KCNK3 uninduced inactive
FC(F)Sc1ccc(NC(=S)NC2CCCCC2)cc1	KCNQ1 block 10, KCNK3 block -10 | KCNQ1 inh valid 78 | CHO Tl flux inactive | KCNQ2 inh inactive | KCNQ1-KCNE1 inh 36% | KCNK3 confirm 104 | KCNK3 uninduced inactive
Cc1sc2nc(SCc3ccc(C(=O)O)cc3)n(Cc3ccco3)c(=O)c2c1C	none | KCNK9 block conf inactive | Kir21 sel inactive | KCNK9 uninduced inactive
CCOC(=O)c1c(CSC(=N)N)n(C)c2cc(Br)c(OC(C)=O)cc12	KCNQ1 block 8, KCNK3 block -8.8 | KCNQ1 inh valid 43 | CHO Tl flux inactive | KCNQ2 inh 60% | KCNQ1-KCNE1 inh 78% | KCNK3 confirm 117 | KCNK3 uninduced 0.14
CCOc1ccc(-n2c(SCC(=O)Nc3nccs3)nnc2-c2ccoc2C)cc1	none (no result: Cl transport mod)
CCn1c(SCCOc2ccc(Cl)cc2)nnc1-c1cccs1	none | KCNK9 block conf inactive | Kir21 sel inactive | KCNK9 uninduced inactive
CCCn1c(=O)c(C(=O)NCCc2ccc(OC)c(OC)c2)c(O)c2ccccc21	KCNQ1 block 9, KCNK3 block -11 (no result: Cl transport mod) | KCNQ1 inh valid 80 | CHO Tl flux inactive | KCNQ2 inh 101% | KCNQ1-KCNE1 inh 63% | KCNK3 confirm 107 | KCNK3 uninduced 0.16
O=C(CSc1nc2ccccc2c(=O)n1-c1ccccc1)N1CCCc2ccccc21	none | KCNK9 block conf inactive | Kir21 sel inactive | KCNK9 uninduced inactive
CC(C(=O)NCC1CCCCC1)N(C)Cc1ccc(Cl)cc1 (stereo not drawn)	KCNQ1 block 9, KCNK9 block -7.2, KCNK3 block -9.7 | KCNQ1 inh valid 76 | CHO Tl flux 0.38 | KCNQ2 inh 69% | KCNQ1-KCNE1 inh 98% | KCNK3 confirm 105 | KCNK3 uninduced inactive
c1csc(CNc2nc(-c3cccs3)nc3ccccc23)c1	KCNQ1 block 6, KCNK3 block -11 | KCNQ1 inh valid 112 | CHO Tl flux inactive | KCNQ1 APC inh inactive | KCNQ2 inh 123% | KCNQ1-KCNE1 inh 168% | KCNK3 confirm 108 | KCNK3 uninduced inactive
CC(c1cccs1)N(C(=O)Nc1ccccc1)C1CCCCC1 (stereo not drawn)	none | KCNK9 block conf inactive | Kir21 sel inactive | KCNK9 uninduced inactive
CCCCNC(=S)Nc1ccc(Oc2ccccc2)cc1	KCNQ1 block 6, KCNK9 block -7.5, KCNK3 block -9.7 | KCNQ1 inh valid 39 | CHO Tl flux inactive | KCNQ2 inh inactive | KCNQ1-KCNE1 inh 68% | KCNK3 confirm 96 | KCNK3 uninduced inactive
Cc1ccc2c(c1)sc(-c1ccc(N(C)C)cc1)[n+]2C	KCNQ1 block 16, KCNK3 block -21 (no result: Cl transport mod) | KCNQ1 inh valid active | CHO Tl flux 0.28 | KCNQ2 inh inactive | KCNQ1-KCNE1 inh inactive | KCNK3 confirm 143 | KCNK3 uninduced 0.12
COc1ccc(N2CCN(c3ncnc4scc(-c5ccccc5)c34)CC2)cc1	KCNQ1 block 6, KCNK9 block -12, KCNK3 block -11 (no result: Cl transport mod) | KCNQ1 inh valid 93 | CHO Tl flux inactive | KCNQ1 APC inh inactive | KCNQ2 inh 106% | KCNQ1-KCNE1 inh 108% | KCNK9 block conf 28% | Kir21 sel inactive | KCNK9 uninduced inactive | KCNK3 confirm 117 | KCNK3 uninduced inactive
COc1ccc(-c2[nH]ncc2/C=C(/C#N)C(=O)NC2CCCCC2)cc1	none | KCNK9 block conf inactive | Kir21 sel inactive | KCNK9 uninduced inactive
CCCCn1c(NC(=O)c2ccccc2)c(C#N)c2nc3ccccc3nc21	none (no result: hERG rescue, KCNQ1 block, KCNK9 block, KCNQ1 pot)
COc1ccc(CN2CC(C(=O)N3CC(C)CC(C)C3)CC2=O)cc1 (stereo not drawn)	none (no result: Cl transport mod)
O=C(CN1CCN(c2ccccc2)CC1)NC(=O)NCc1ccco1	none
Cc1ccc(SCc2ccc(C(=O)N3CCCCC3)cc2)cc1	none | KCNK9 block conf inactive | Kir21 sel inactive | KCNK9 uninduced inactive
CC(C(=O)NCC1CCCCC1)N(C)Cc1ccc(Br)cc1 (stereo not drawn)	KCNQ1 block 8, KCNK3 block -15 (no result: Cl transport mod) | KCNQ1 inh valid 69 | CHO Tl flux inactive | KCNQ2 inh 92% | KCNQ1-KCNE1 inh 66% | KCNK3 confirm 121 | KCNK3 uninduced 0.16
CC(C)=CCc1c(O)cc(O)c2c1OC(c1ccc(O)cc1)CC2=O (stereo not drawn)	KCNQ1 block 9, KCNK9 block -12, KCNK3 block -15 (no result: Cl transport mod) | KCNQ1 inh valid 130 | CHO Tl flux 0.35 | KCNQ2 inh 108% | KCNQ1-KCNE1 inh active | KCNK9 block conf 48% | Kir21 sel inactive | KCNK9 uninduced inactive | KCNK3 confirm 139 | KCNK3 uninduced 0.11
c1ccc(OCc2noc(CN3CCC(C4CCCCC4)C3)n2)cc1 (stereo not drawn)	none | KCNK9 block conf inactive | Kir21 sel inactive | KCNK9 uninduced inactive
CSc1ccc(CN(C)C(C)C(=O)NCC2CCCCC2)cc1 (stereo not drawn)	KCNQ1 block 6, KCNK3 block -9.4 (no result: Cl transport mod) | KCNQ1 inh valid 66 | CHO Tl flux inactive | KCNQ2 inh 69% | KCNQ1-KCNE1 inh 80% | KCNK3 confirm 95 | KCNK3 uninduced inactive

Assay outcomes (PubChem BioAssay)
